In brackets after ≈: the same amount, converted by molar mass.
Tests used:
[1] = system: MetRS2; details: cited from earlier work
[2] = system: S. pneumoniae; assay: Broth microdilution MIC, S. pneumoniae; format: cell-based; details: Streptococcus pneumoniae, 24 h, read-out: MIC, Bacteria, S. pneumoniae
Procedure, shortened: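 S. pneumoniae clinical isolate, from paediatric community-acquired pneumonia. CLSI M7-A7 broth microdilution in Mueller Hinton broth with 2.5% lysed sheep blood, inoculum about 2 × 10^8 CFU/mL. Serial test-compound dilutions, 37°C for 24 h. MIC was the lowest concentration suppressing visible growth.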

SMILES	Activity towards MetRS2 [1]	MIC [2]
C=C(F)c1sc(CNCCCNc2cc(O)c3ccccc3n2)c(C)c1Br [REP8839]	no activity	–
CC1(C)S[C@@H]2[C@H](NC(=O)[C@H](N)c3ccccc3)C(=O)N2[C@H]1C(=O)O [Ampicillin, reference compound]	–	0.0625 µg/mL (≈ 0.179 µM)
